Experimental data from different studies.
Each line is one published result; the experiments were not run side by side.
OPRK1: Kappa-type opioid receptor (OPRK1, Cavia porcellus, UniProt P41144)
ADRA1A: Alpha-1A adrenergic receptor (ADRA1A, Homo sapiens, UniProt P35348)
GLP2R: Glucagon-like peptide 2 receptor (GLP2R, Homo sapiens, UniProt O95838)

Compound | target | assay | setting | endpoint | value
Cc1cc(O)cc(C)c1C[C@H](N)C(=O)N[C@H](C)C(=O)N[C@@H](Cc1ccccc1)C(=O)N[C@@H](CCCN)C(N)=O | OPRK1 | ligand displacement, radioligand | cell membranes | Ki | 0.032 µM
Cc1cc(C)c(C[C@H](NC(=O)[C@@H](CCCNC(=N)N)NC(=O)[C@@H](N)Cc2c(C)cc(O)cc2C)C(=O)N[C@@H](CCCCN)C(N)=O)c(C)c1 | OPRK1 | ligand displacement, radioligand | cell membranes | Ki | 0.048 µM
Cc1cc(O)cc(C)c1C[C@H](C)C(=O)N[C@@H]1C/C=C\CC[C@@H](C(N)=O)NC(=O)[C@H](Cc2ccccc2)NC(=O)[C@H](Cc2ccccc2)NC1=O | OPRK1 | ligand displacement, radioligand | cell membranes | Ki | 0.185 µM
CCc1cccc(C)c1C[C@H](NC(=O)[C@@H](CCCNC(=N)N)NC(=O)[C@@H](N)Cc1c(C)cc(O)cc1C)C(=O)N[C@@H](CCCCN)C(N)=O | OPRK1 | ligand displacement, radioligand | cell membranes | Ki | 0.000961 µM
Cc1cc(O)cc(C)c1C[C@H](N)C(=O)N[C@H](C)C(=O)NCC(=O)N[C@@H](Cc1ccc(Cl)cc1)C(=O)N(C)CCC[C@@]1(c2ccc(F)cc2)OCc2cc(C#N)ccc21 | ADRA1A | ligand displacement, radioligand |  | Ki | 4.6 µM
Nc1ncnc2c1ncn2[C@@H]1O[C@H](COP(=O)(O)OP(=O)(O)NP(=O)(O)O)[C@@H](O)[C@H]1O | lptB (Escherichia coli, UniProt P0A9V1) | ATPase activity, inhibitor |  | Ki | 25000 µM
Cc1cc(O)cc(C)c1C[C@H](N)C(=O)N[C@H](CCCNC(=N)N)C(=O)N[C@@H](Cc1c(C)cccc1C(C)C)C(=O)N[C@@H](CCCCN)C(N)=O | OPRK1 | ligand displacement, radioligand | cell membranes | Ki | 0.000236 µM
C[C@H]1CC[C@@]2(OC1)O[C@H]1C[C@H]3[C@@H]4CC[C@@H]5C[C@@H](O[C@@H]6O[C@H](CO)[C@H](O)[C@H](O)[C@H]6O[C@@H]6O[C@H](CO)[C@@H](O)[C@H](O)[C@H]6O)CC[C@]5(C)[C@H]4CC[C@]3(C)[C@H]1[C@@H]2C | Angiotensin-converting enzyme 2 (ACE2, Homo sapiens, UniProt Q9BYF1) | binding |  | Kd | 61.7 µM
C[C@@H](NC(=O)[C@@H](N)Cc1ccc(O)cc1)C(=O)NCC(=O)N[C@@H](Cc1ccccc1)C(=O)N(C)CCC[C@@]1(c2ccc(F)cc2)OCc2cc(C#N)ccc21 | ADRA1A | ligand displacement, radioligand |  | Ki | 6.8 µM
CC[C@H](C)[C@H](NC(=O)[C@H](CC(C)C)NC(=O)[C@H](Cc1c[nH]c2ccccc12)NC(=O)[C@H](CCCCN)NC(=O)[C@H](CC(C)C)NC(=O)[C@H](Cc1ccccc1)NC(=O)[C@H](CCC(=O)O)NC(=O)[C@H](CCC(N)=O)NC(=O)[C@@H](NC(=O)[C@H](C)NC(=O)[C@H](CC(C)C)NC(=O)[C@H](CC(=O)O)NC(=O)[C@H](CC(=O)O)NC(=O)[C@H](CC(C)C)NC(=O)[C@H](CC(C)C)NC(=O)[C@H](CCCCN)NC(=O)[C@H](CC(N)=O)NC(=O)[C@H](Cc1ccc(O)cc1)NC(=O)[C@H](CC(=O)O)NC(=O)[C@H](CO)NC(=O)[C@@H](NC(=O)[C@H](Cc1ccccc1)NC(=O)[C@@H](NC(=O)CNC(=O)[C@H](CC(=O)O)NC(=O)[C@H](C)NC(=O)[C@@H](N)Cc1c[nH]cn1)[C@@H](C)O)[C@@H](C)O)[C@@H](C)O)C(=O)N[C@@H](CC(N)=O)C(=O)N[C@@H](CCC(N)=O)C(=O)N[C@@H](CCCCN)C(=O)N[C@H](C(=O)N[C@H](C(=O)N[C@@H](CCC(N)=O)C(=O)O)[C@@H](C)O)C(C)C | GLP2R | reporter gene, agonist, luciferase |  | EC50 | 0.00141 µM
N=C(N)NCCC[C@@H]1NC(=O)[C@H](Cc2ccc(O)cc2)NC(=O)[C@@H](CCCCN)NC(=O)[C@@H](Cc2ccccc2)NC1=O | OPRK1 | ligand displacement, radioligand | cell membranes | Ki | 4.85 µM
CC[C@H](C)[C@H](NC(=O)[C@H](CO)NC(=O)[C@H](CC(=O)O)NC(=O)[C@H](CC(C)C)NC(=O)[C@@H](NC(=O)[C@H](CCCCN)NC(=O)[C@H](CC(N)=O)NC(=O)[C@@H](NC(=O)[C@H](CC(=O)O)NC(=O)[C@H](CO)NC(=O)[C@@H](NC(=O)[C@H](Cc1ccccc1)NC(=O)[C@H](CO)NC(=O)CNC(=O)[C@H](CC(=O)O)NC(=O)[C@@H](NC(=O)[C@@H](N)Cc1c[nH]cn1)C(C)C)[C@@H](C)O)C(C)C)C(C)C)C(=O)N[C@@H](C)C(=O)N[C@@H](C)C(=O)N[C@@H](CCCCN)C(=O)N[C@@H](CCC(=O)O)C(=O)N[C@@H](Cc1ccc(O)cc1)C(=O)N[C@@H](CC(C)C)C(=O)N[C@@H](CCC(N)=O)C(=O)N[C@@H](Cc1c[nH]c2ccccc12)C(=O)N[C@H](C(=O)N[C@@H](CCSC)C(=O)N[C@@H](CC(N)=O)C(=O)N[C@@H](CO)C(=O)N[C@@H](CCCCN)C(=O)N[C@@H](C)C(=O)N[C@@H](CO)C(=O)NCC(=O)O)C(C)C | GLP2R | reporter gene, agonist, luciferase |  | EC50 | > 1 µM
CC[C@H](C)[C@H](NC(=O)[C@H](CCCNC(=N)N)NC(=O)[C@H](CC(C)C)NC(=O)[C@@H](N)Cc1ccccc1)C(=O)N[C@@H](CCCNC(=N)N)C(=O)N1CCC[C@H]1C(=O)N[C@@H](CCCCN)C(=O)O | ADRA1A | cell-free assay, radioligand |  | Ki | > 10 µM
